Source: ChEMBL document CHEMBL4364339, “Systematically Mitigating the p38α Activity of Triazole-based BET Inhibitors” (ACS Med Chem Lett, 2019)
The source made the active and inactive calls. No cut-off for these calls is given here.

Key:
MM1.S = test: Antiproliferative activity against human MM1S cells assessed as reduction in cell viability after 69 hrs by Alamar blue assay; type: functional, cell-based
In short: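 MM.1S cell viability, read as EC50 from a nonlinear curve fit; mean ± SEM of three biological replicates, each run in three technical replicates.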

[1] = target: T1, Bromodomain-containing protein 4 (Homo sapiens, UniProt O60885); test: Inhibition of BRD4 bromodomain 1 (unknown origin) expressed in Escherichia coli Bl21(DE3)-pRARE cells by fluorescence anisotropy
In short: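 BRD4-D1 ligand displacement read by fluorescence anisotropy, reported as IC50; mean and standard deviation of three independent trials; IC50 above 100 μM reported as >100.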

[2] = target: T1, Bromodomain-containing protein 4; test: Inhibition of BRD4 bromodomain 1 in human MM1S cells assessed as decrease in c-MYC expression after 6 hrs by Western blot analysis; type: cell-based
[3] = target: Mitogen-activated protein kinase 14 (Homo sapiens, UniProt Q16539); test: Binding affinity to wild-type human full length p38-alpha (M1 to S360 residues) expressed in bacterial expression system by Kinomescan method
Mitogen-activated protein kinase 14, sequence (Q16539 whole entry, the tested form may be a part): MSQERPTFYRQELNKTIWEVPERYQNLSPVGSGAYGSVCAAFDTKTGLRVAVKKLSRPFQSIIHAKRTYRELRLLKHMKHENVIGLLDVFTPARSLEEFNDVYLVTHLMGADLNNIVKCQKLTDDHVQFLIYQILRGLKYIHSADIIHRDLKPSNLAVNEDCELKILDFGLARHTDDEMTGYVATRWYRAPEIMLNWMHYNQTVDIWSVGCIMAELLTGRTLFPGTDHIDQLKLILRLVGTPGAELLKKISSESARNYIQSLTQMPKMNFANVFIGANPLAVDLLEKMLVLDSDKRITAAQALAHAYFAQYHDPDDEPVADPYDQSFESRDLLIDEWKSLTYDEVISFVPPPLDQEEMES
In short: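 Kd for p38α from KINOMEscan binding; mean and standard error of two independent trials.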

Homo sapiens [4] = species: Homo sapiens; test: Selectivity ratio of compound effect on human full length p38-alpha (M1 to S360 residues) expressed in bacterial cells over compound effect on human partial length BRD4 bromodomain 1 long isoform (N44 to E168 residues) expressed in bacterial cells; type: cell-based
[5] = target: T1, Bromodomain-containing protein 4; test: Inhibition of biotinylated histone H4 peptide binding to BRD4 bromodomain 1 (44 to 168 residues) (unknown origin) after 60 mins by Alphascreen method
Homo sapiens [6] = species: Homo sapiens; test: Selectivity index, ratio of Kd for human full length p38-alpha (M1 to S360 residues) expressed in bacterial cells to Kd for human partial length BRD4 bromodomain 2 long isoform (K333 to E460 residues) expressed in bacterial cells; type: cell-based
[7] = target: SWI/SNF-related matrix-associated actin-dependent regulator of chromatin subfamily A member 2 (Homo sapiens, UniProt P51531); test: Binding affinity to human partial length SMARCA2 (S1377 to Q1486 residues) expressed in bacterial expression system by BROMOscan assay
SWI/SNF-related matrix-associated actin-dependent regulator of chromatin subfamily A member 2, sequence (P51531 whole entry, the tested form may be a part): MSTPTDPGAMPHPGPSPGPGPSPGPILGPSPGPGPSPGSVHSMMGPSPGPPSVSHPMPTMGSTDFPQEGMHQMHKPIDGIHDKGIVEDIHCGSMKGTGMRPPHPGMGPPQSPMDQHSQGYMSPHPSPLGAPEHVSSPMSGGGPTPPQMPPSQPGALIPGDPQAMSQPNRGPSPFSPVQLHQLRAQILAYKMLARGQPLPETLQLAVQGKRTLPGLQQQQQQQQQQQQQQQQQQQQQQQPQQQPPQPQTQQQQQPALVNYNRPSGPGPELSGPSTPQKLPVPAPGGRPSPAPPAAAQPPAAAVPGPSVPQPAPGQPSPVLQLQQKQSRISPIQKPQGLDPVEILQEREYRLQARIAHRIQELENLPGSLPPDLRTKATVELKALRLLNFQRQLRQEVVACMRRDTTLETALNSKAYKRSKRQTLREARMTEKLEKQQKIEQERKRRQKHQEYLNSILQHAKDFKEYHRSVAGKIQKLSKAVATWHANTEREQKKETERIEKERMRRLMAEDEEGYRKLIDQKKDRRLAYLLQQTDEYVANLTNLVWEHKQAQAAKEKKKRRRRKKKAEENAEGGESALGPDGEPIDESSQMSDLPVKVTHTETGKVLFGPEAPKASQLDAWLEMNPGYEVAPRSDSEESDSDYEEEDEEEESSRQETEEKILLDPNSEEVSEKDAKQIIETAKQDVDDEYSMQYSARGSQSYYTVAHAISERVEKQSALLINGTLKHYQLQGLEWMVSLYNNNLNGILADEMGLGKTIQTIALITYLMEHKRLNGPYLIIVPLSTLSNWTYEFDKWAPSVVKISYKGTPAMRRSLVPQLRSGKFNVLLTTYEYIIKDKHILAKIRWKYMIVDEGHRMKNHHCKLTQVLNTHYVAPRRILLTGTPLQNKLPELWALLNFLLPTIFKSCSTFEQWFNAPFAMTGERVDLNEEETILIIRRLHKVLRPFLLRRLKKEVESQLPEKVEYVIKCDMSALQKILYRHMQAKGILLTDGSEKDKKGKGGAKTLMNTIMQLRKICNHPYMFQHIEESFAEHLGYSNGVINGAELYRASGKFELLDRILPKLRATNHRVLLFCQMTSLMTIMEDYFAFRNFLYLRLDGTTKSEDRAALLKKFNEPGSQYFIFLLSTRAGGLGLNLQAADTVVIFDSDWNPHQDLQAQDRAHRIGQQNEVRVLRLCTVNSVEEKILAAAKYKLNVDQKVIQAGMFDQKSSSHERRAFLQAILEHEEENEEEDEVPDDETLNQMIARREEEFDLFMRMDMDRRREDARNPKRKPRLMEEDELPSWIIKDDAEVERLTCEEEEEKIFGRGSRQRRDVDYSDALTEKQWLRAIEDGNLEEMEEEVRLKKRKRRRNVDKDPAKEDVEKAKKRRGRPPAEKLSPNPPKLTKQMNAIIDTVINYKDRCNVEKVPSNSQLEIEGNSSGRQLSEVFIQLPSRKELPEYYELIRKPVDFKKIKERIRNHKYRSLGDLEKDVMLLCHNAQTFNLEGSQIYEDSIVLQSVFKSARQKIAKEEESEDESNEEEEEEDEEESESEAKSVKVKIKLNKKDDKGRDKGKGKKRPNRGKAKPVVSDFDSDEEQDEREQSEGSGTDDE
In short: (§1)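 Dissociation constants from BROMOscan competition binding; mean and standard error of two independent trials.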

[8] = target: T1, Bromodomain-containing protein 4; test: Binding affinity to human partial length BRD4 bromodomain 1 long isoform (N44 to E168 residues) expressed in bacterial expression system by BROMOscan assay; in short: as §1
CREB-binding protein = CREB-binding protein (Homo sapiens, UniProt Q92793); test: Binding affinity to human partial length CREBBP (R1081 to G1197 residues) expressed in bacterial expression system by BROMOscan assay; in short: as §1
CREB-binding protein, sequence (Q92793 whole entry, the tested form may be a part, canonical isoform): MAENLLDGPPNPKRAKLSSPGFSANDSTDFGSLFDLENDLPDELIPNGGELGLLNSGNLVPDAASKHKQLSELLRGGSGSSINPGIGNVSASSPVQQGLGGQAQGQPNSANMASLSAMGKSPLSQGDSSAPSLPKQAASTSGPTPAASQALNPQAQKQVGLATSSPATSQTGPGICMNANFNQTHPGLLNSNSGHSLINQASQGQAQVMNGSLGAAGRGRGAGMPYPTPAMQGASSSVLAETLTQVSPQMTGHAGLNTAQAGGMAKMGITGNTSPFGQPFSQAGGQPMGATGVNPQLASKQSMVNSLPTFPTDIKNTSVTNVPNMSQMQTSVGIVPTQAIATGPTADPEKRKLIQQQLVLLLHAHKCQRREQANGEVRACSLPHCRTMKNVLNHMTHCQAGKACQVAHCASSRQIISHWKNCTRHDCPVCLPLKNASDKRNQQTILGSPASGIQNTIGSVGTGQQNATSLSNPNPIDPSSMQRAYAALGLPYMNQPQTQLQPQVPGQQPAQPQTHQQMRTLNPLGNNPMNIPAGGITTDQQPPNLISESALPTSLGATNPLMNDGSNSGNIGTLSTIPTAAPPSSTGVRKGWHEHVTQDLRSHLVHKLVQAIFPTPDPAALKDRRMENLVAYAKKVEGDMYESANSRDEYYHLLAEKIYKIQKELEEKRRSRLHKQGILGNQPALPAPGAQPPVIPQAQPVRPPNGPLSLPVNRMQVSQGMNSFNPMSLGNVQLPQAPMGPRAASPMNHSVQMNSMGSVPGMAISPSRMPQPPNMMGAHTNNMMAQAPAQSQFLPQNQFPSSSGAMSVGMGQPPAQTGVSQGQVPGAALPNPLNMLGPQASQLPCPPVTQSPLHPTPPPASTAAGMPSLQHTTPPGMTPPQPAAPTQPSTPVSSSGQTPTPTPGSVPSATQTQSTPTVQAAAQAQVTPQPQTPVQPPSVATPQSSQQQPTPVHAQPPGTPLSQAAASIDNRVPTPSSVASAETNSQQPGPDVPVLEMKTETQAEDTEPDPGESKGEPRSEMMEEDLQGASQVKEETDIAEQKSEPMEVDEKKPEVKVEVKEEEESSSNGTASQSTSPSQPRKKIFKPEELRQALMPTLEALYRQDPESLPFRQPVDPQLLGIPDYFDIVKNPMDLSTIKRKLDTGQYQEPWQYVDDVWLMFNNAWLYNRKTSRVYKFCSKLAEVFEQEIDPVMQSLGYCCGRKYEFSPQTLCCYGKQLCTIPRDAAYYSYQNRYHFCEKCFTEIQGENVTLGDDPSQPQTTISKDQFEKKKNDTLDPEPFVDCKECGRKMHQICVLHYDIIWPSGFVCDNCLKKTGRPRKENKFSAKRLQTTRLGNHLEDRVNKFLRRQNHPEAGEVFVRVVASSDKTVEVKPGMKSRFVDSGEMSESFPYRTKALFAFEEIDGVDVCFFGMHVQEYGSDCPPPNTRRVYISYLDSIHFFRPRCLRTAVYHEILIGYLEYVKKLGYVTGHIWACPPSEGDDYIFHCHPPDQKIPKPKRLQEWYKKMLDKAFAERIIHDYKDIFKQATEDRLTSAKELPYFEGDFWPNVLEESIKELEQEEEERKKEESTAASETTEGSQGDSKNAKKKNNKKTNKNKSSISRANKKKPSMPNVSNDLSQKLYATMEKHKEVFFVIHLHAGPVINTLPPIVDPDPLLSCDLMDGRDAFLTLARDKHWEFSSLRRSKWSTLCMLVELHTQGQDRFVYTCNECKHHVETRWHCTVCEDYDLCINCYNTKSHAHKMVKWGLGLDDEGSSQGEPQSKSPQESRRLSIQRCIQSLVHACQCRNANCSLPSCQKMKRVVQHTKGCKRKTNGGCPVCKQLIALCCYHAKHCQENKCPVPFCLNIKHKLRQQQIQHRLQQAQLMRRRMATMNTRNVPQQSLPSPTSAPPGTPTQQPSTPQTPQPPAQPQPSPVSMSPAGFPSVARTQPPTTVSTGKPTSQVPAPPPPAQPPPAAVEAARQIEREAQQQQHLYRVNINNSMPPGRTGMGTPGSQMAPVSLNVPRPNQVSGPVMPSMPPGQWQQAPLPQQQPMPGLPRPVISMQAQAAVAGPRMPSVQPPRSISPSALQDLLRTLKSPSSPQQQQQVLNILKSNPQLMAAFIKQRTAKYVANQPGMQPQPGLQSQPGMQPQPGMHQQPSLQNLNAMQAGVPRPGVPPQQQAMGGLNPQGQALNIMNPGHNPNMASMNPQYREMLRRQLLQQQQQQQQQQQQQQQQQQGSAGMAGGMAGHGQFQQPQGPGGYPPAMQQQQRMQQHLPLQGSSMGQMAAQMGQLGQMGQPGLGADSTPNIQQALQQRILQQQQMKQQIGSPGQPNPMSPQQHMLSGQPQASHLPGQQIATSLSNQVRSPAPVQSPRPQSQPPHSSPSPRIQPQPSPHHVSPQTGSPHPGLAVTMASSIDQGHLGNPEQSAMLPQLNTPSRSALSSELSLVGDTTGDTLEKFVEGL

[9] = target: T1, Bromodomain-containing protein 4; test: Binding affinity to human partial length BRD4 bromodomain 2 long isoform (K333 to E460 residues) expressed in bacterial expression system by BROMOscan assay; in short: as §1
Homo sapiens [10] = species: Homo sapiens; test: Selectivity index, ratio of Kd for human full length p38-alpha (M1 to S360 residues) expressed in bacterial cells to Kd for human partial length BRD4 bromodomain 1 long isoform (N44 to E168 residues) expressed in bacterial cells; type: cell-based

EC50 (MM1.S) [µM] | IC50 [1] [µM] | Kd [3] [µM] | Structure (SMILES) | further results
6.6 | 11 |  | Cc1cc(C)cc(Oc2nccc(-c3c(C)nnn3C3CCNCC3)n2)c1 | inhibition [2]: Active
 | > 100 |  | Cc1cc(C)cc(Oc2nccc(-c3c(C(C)C)nnn3C3CCN(C(=N)N)CC3)n2)c1 | 
 | > 100 |  | Cc1cc(C)cc(Oc2nccc(-c3c(C(C)(C)C)nnn3C3CCNCC3)n2)c1 | 
6.3 | 3.9 |  | Cc1cc(C)cc(Nc2cccc(-c3c(C)nnn3C3CCNCC3)n2)c1 | inhibition [2]: Active
 | > 100 | 0.12 | Cc1cc(C)cc(Oc2nccc(-c3c(-c4ccc(F)cc4)nnn3C3CCNCC3)n2)c1 | IC50 [5]: 27 µM

The next lines start with the compound.

Structure (SMILES) | EC50 (MM1.S) [µM] | IC50 [1] [µM] | Kd [3] [µM] | further results
Cc1cc(C)cc(Oc2cccc(-c3c(C)nnn3C3CCNCC3)n2)c1 | 2.9 |  |  | 
Cc1cc(C)cc(Oc2nccc(-c3c(C4CCCC4)nnn3C3CCNCC3)n2)c1 |  | > 100 |  | 
Cc1cc(C)cc(Oc2nccc(-c3c(C4CCCCC4)nnn3C3CCNCC3)n2)c1 |  | > 100 |  | 
Cc1cc(C)cc(Nc2nccc(-c3c(-c4ccc(F)cc4)nnn3C3CCNCC3)n2)c1 |  |  | 0.0022 | Selectivity ratio (Homo sapiens [4]): > 10000
Cc1cc(C)cc(Oc2cccc(-c3c(-c4ccc(F)cc4)nnn3C3CCNCC3)n2)c1 |  |  | 5 | 
CCCc1nnn(C2CCN(C(=N)N)CC2)c1-c1ccnc(Oc2cc(C)cc(C)c2)n1 |  | > 100 |  | 
Cc1cc(C)cc(Oc2cccc(-c3c(C)nnn3C3CCN(C(=N)N)CC3)n2)c1 | > 50 |  | > 200 | IC50 [5]: 1.7 µM; Ratio (Homo sapiens [6]): > 100; Kd [7]: > 100 µM; Kd [8]: 1.1 µM; Kd (CREB-binding protein): > 100 µM; Kd [9]: 0.94 µM; Ratio (Homo sapiens [10]): > 100
Cc1cc(C)cc(Nc2cccc(-c3c(C)nnn3C3CCN(C(=N)N)CC3)n2)c1 | > 50 |  | > 25 | Kd [7]: > 100 µM; Kd [8]: 1.2 µM; Kd (CREB-binding protein): 78 µM; Kd [9]: 2.1 µM
Cc1cc(C)cc(Nc2cccc(-c3c(-c4ccc(F)cc4)nnn3C3CCNCC3)n2)c1 |  |  | 6.5 | 
Cc1cc(C)cc(Oc2nccc(-c3c(C)nnn3C3CCN(C(=N)N)CC3)n2)c1 | > 50 |  |  | 
Cc1cc(C)cc(Oc2cncc(-c3c(C)nnn3C3CCN(C(=N)N)CC3)c2)c1 |  | > 100 |  | 
